Reference: ChEMBL document CHEMBL1133678, “Synthesis of new indeno[1,2-c]isoquinolines: cytotoxic non-camptothecin topoisomerase I inhibitors” (2000)

Assays:
OVCAR-3 = test: Antiproliferative activity was determined for 50% growth inhibition against human ovarian OVCAR-3 cell line; assay type: functional
Summary of the method: (§1)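 Human cancer cell lines from the roughly 55-line panel. GI50 is the concentration giving 50% growth inhibition. The test range was 10^-4 to 10^-8 M. Values outside the range were set to the minimum (10^-8 M) or the maximum (10^-4 M).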

SF-539 = test: Antiproliferative activity was determined for 50% growth inhibition against human CNS SF-539 cell line; assay type: functional; summary of the method: as §1
SN12C = test: Antiproliferative activity was determined for 50% growth inhibition against human renal SN12C cell line; assay type: functional; settings: Homo sapiens, SN12C; summary of the method: as §1
MDA-MB-435 = test: Antiproliferative activity was determined for 50% growth inhibition against human breast MDA-MB-435 cell line; assay type: functional; settings: Homo sapiens, MDA-MB-435; summary of the method: as §1
HOP-62 = test: Antiproliferative activity was determined for 50% growth inhibition against human lung HOP-62 cell line; assay type: functional; settings: Homo sapiens, HOP-62; summary of the method: as §1
DU-145 [1] = test: Antiproliferative activity was determined for 50% growth inhibition against human Prostate c; assay type: functional; settings: DU-145, Prostate gland; summary of the method: as §1
HCT-116 = test: Antiproliferative activity was determined for 50% growth inhibition against human colon HCT116 cell line; assay type: functional; settings: Homo sapiens, HCT-116; summary of the method: as §1
[2] = tested on: Panel (Carcinoma cell lines); test: Mean graph midpoint for growth inhibition of all human cancer cell lines; assay type: functional; design: unit: µM
Summary of the method: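 Mean graph midpoint across all cell lines successfully tested in the roughly 55-line human cancer panel. Each line's GI50 is the 50% growth-inhibition concentration, tested over 10^-4 to 10^-8 M. Out-of-range values were set to 10^-8 M or 10^-4 M before averaging.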

UACC-62 = test: Antiproliferative activity was determined for 50% growth inhibition against human melanoma UACC-62 cell line; assay type: functional; settings: Homo sapiens, UACC-62; summary of the method: as §1
[3] = biological target: T1, DNA topoisomerase 1 (Homo sapiens) (UniProt P11387); test: Inhibitory activity of compound against human recombinant DNA topoisomerase I mediated DNA cleavage; Weak activity
T1 sequence (whole entry): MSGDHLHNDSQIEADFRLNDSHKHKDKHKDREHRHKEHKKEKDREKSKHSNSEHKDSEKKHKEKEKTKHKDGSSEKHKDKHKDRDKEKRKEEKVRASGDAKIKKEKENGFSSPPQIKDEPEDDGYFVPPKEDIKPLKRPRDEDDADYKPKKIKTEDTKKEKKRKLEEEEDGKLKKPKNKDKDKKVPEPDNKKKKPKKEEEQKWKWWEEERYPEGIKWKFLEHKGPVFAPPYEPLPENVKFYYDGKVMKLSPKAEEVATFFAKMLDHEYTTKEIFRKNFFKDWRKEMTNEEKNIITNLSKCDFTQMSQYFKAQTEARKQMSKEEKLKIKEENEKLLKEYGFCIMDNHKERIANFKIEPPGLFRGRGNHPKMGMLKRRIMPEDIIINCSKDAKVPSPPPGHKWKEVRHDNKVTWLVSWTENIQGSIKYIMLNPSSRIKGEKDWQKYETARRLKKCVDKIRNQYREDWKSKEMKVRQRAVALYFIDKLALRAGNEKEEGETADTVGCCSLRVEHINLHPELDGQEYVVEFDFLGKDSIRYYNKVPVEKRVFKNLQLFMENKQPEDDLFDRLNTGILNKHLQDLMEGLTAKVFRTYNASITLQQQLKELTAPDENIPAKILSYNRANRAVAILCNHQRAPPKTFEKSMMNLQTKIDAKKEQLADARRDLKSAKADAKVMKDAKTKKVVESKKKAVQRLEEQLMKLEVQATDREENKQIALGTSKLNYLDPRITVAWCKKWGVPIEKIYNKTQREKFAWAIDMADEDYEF

DU-145 [4] = test: Antiproliferative activity was determined for 50% growth inhibition against human Prostate DU-145 cell line; assay type: functional; settings: Homo sapiens, DU-145; summary of the method: as §1

SMILES	GI50 (OVCAR-3)	GI50 (SF-539)	GI50 (SN12C)	GI50 (MDA-MB-435)	GI50 (HOP-62)	GI50 (DU-145 [1])	GI50 (HCT-116)	MGM [2]	GI50 (UACC-62)	GI50 (OVCAR-3; Homo sapiens, OVCAR-3)	GI50 (SF-539; Homo sapiens, SF-539)	Activity [3]	GI50 (DU-145 [4])
COc1cc2c3c(n(CCCNCCO)c(=O)c2cc1OC)-c1cc2c(cc1C3=O)OCO2.Cl	350 nM	40 nM	< 10 nM	790 nM	20 nM	< 10 nM	100 nM	0.11	30 nM	–	–	–	–
O=C1c2ccccc2-c2c1c1ccccc1c(=O)n2CCCl	–	–	4390 nM	3700 nM	3810 nM	–	3860 nM	4.37	8080 nM	5870 nM	2480 nM	Weak activity	3500 nM
